PAFAH1B2 inh: blocks human PAF acetylhydrolase 1b catalytic subunit 2; P68402; recombinant PAFAH1B2, FP-rhodamine activity probe, fluorescence polarization; inhibition, % at 3.39 µM; 340,000 compounds, 1.2% hits; AID 492953;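 active means inhibition above the mean of all tested compounds plus 3 SD, cut at about 24% in these data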;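 further: 0% = enzyme with DMSO and 100% = wells lacking PAFAH1B2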
Target sequence (P68402 whole entry, looked up): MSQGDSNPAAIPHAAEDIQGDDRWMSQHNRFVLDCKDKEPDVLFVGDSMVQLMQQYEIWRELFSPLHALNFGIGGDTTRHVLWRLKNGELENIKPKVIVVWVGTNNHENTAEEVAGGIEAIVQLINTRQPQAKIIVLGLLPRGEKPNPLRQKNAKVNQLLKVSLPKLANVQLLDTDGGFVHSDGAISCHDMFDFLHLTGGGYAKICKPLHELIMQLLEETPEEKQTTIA
pPAFAH FP inh: inhibitors of human plasma PAF acetylhydrolase (pPAFAH). Q13093. recombinant pPAFAH, FP-rhodamine probe fluorescence polarization. inhibition, % at 3.39 µM. 330,000 compounds, 1.5% hits. AID 463082;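 active means inhibition above the mean inhibition across the screen plus 3 SD, cut at about 25% in these data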;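 further: inhibitors block binding of the rhodamine activity-based probe so polarization drops; 0% = enzyme with DMSO and 100% = wells lacking pPAFAH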
GRIN3A LBD mod: NR3A (human) ligand-binding domain modulation; NR3A LBD differential scanning fluorimetry, Tm shift; 0% = protein alone, 100% = glycine-bound protein; Tm shift relative to glycine control, % at 25 µM; 340,000 compounds, 2.5% hits; AID 1259313;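 active means melting temperature shift of at least 10% of the positive control shift, at one fixed dose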
PAFAH1B3 FP inh: inhibitors of human PAFAH1B3; recombinant PAFAH1B3, FP-rhodamine probe, fluorescence polarization; 340,000 compounds, 0.28% hits; inhibition, % at 3.39 µM; AID 492972; Q15102;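 active means inhibition above the screen-wide average of all tested compounds plus 3 SD, cut at about 25% in these data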;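 further: 0% = enzyme with DMSO only and 100% = wells lacking PAFAH1B3 protein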
Target sequence (Q15102 whole entry, looked up): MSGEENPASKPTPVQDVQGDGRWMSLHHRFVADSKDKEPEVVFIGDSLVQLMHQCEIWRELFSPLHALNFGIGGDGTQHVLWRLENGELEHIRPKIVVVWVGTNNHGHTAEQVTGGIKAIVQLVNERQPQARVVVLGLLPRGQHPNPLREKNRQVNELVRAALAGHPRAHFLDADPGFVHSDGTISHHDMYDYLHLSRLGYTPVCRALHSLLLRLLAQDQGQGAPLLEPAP
UCH37 inh: inhibitors of human deubiquitinating enzyme UCH37 | purified proteasome/UCH37, Ub-AMC cleavage fluorescence | inhibition, % (no concentration beside the values) | 330,000 compounds, 0.33% hits | AID 588478;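 active means mean inhibition over replicate wells above about 20%, limit read from the data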;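 further: 0% = compound-free wells with enzyme and 100% = wells lacking proteasome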
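assay system = human UCH37 enzyme supplied as purified proteasome complex | amount = proteasome at 0.15 nM in the dispensed enzyme solution | schedule = 30 min compound-proteasome preincubation then 25 min substrate reaction, room temperature | measured by = fluorescence, ex 355 nm, em 460 nm | benchmarks = no-proteasome wells (full inhibition) and compound-free wells (no inhibition)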
PAFAH2 FP inh: PAFAH2 (human) inhibition; Q99487; recombinant PAFAH2, FP-rhodamine activity probe, fluorescence polarization; inhibition, % at 3.39 µM; 340,000 compounds, 0.99% hits; AID 492956;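 active means inhibition above the mean over all tested compounds plus 3 SD, cut at about 30% in these data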;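 further: inhibitors block probe labeling of enzyme so polarization drops; 0% = enzyme with DMSO and 100% = wells lacking PAFAH2 protein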
pPAFAH FP conf: confirmation of human plasma PAF acetylhydrolase (pPAFAH) inhibitors | shares compounds with pPAFAH FP inh | recombinant pPAFAH, FP-Rh probe fluorescence polarization | inhibition, % at 3.39 µM | 2,300 compounds, 72% hits;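 active means mean inhibition of the triplicate above the hit cutoff set for the earlier primary screen, cut at about 25% in these data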;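 further: 0% = enzyme with DMSO and 100% = wells lacking pPAFAH enzyme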
PAFAH2 FP conf: confirmation of human PAFAH2 inhibitors | shares compounds with PAFAH2 FP inh | recombinant PAFAH2, FP-rhodamine activity probe, fluorescence polarization | inhibition, % at 3.39 µM | 2,300 compounds, 65% hits;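 active means mean inhibition over three repeats above a set limit taken from the earlier primary screen, cut at about 30% in these data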;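 further: inhibitor blocks binding of rhodamine activity probe so polarization falls; 0% = enzyme with DMSO and 100% = wells lacking PAFAH2 protein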
PAFAH1B3 conf FP: PAFAH1B3 (human) inhibition, confirmed; recombinant PAFAH1B3, FP-Rh activity-based probe, fluorescence polarization; shares compounds with PAFAH1B3 FP inh; 390 compounds, 30% hits; AID 493032; inhibition, % at 3.39 µM;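 active means average inhibition over triplicate runs above the hit cutoff set in the earlier primary screen, cut at about 25% in these data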;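 further: 0% = enzyme with DMSO and 100% = wells lacking PAFAH1B3 protein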
UCH37 reconfirm: reconfirmed inhibitor of human deubiquitinase UCH37; shares compounds with UCH37 inh; Proteasome-bound UCH37, Ub-AMC cleavage fluorescence; inhibition, % at 20 µM; 480 compounds, 27% hits;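 active means average inhibition over replicates above about 50%, so the earlier screening hit is confirmed, limit read from the data; inactive means the rest, counted as false positives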;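 further: based on cleavage rate fitted by regression over a 30 min kinetic read; 0% = proteasome plus Ub-AMC and 100% = Ub-AMC without proteasome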
Numbers without * were called inactive; · = not tested or not shown. Compounds with a hit are over-represented: about 4.8% of the library has one in this group of screens.

SMILES | PAFAH1B2 inh | pPAFAH FP inh | GRIN3A LBD mod | PAFAH1B3 FP inh | UCH37 inh | PAFAH2 FP inh | pPAFAH FP conf | others
Cc1ccc(C(=O)n2nc(-c3ccccc3)nc2NCc2ccco2)cc1 | 3 | 74* | 3 | 5 | 2 | 7 | 1
Cc1ccc(C(C)C)c(OCc2ccc(C(=O)N/N=C/c3cccc(O)c3O)cc2)c1 | 16 | 54* | 24* | 33* | · | 22 | 52* | PAFAH1B3 conf FP=13
COc1ccc(C=NNC(=O)COc2ccccc2Cl)cc1Cn1nc(C)cc1C | · | · | · | · | 0 | · | ·
NC(=O)NN=Cc1ccccc1OC(=O)c1cc2ccccc2oc1=O | · | · | · | · | -50 | · | ·
O=c1cc(-c2ccc(O)cc2)oc2c(O)c(O)c(O)c(O)c12 | 26* | 37* | -11 | 52* | 69* | 69* | 72* | UCH37 reconfirm=22
Cc1ccccc1C(=O)Nc1cccc(C(=O)N/N=C/c2cc(Cl)cc([N+](=O)[O-])c2O)c1 | 3 | 38* | 5 | -9 | · | 6 | 42*
CCN1/C(=C/C=C/c2oc3ccc(-c4ccccc4)cc3[n+]2CC)Oc2ccc(-c3ccccc3)cc21 | 26* | 59* | 60* | 19 | 35* | 29 | 13 | UCH37 reconfirm=76*
CCN(CC)S(=O)(=O)c1cccc(C(=O)N/N=C/c2cccc(O)c2O)c1 | 0 | 41* | -3 | 4 | · | 12 | 29*
COc1ccc(Nc2nc(-c3ccccc3F)nc3ccccc23)cc1OC | 3 | 22 | -1 | 16 | -16 | 9 | ·
CCC(C)c1ccccc1NC(=O)COC(=O)C1=COCCO1 (centres undefined) | 5 | 9 | 0 | 11 | 1 | 62* | · | PAFAH2 FP conf=48*
C[C@H]1COC2=C1C(=O)C(=O)c1c2ccc2c1CCCC2(C)C | 18 | 80* | -10 | 28* | 41* | 41* | 74* | UCH37 reconfirm=75*
FC(F)Oc1ccccc1C=NNc1nc2ccccc2o1 | · | · | · | · | 1 | · | ·
CC(=O)c1cccc(NC(=O)COC(=O)CC2CC3CCC2C3)c1 (centres undefined) | 16 | 20 | 1 | -2 | 3 | 75* | · | PAFAH2 FP conf=63*
CC(C)Oc1ccc(C=NNC(N)=S)cc1 | · | · | · | · | 4 | · | ·
O=C(O)CN1C(=O)/C(=C\c2cc(Br)ccc2OCc2ccc(F)cc2)SC1=S | 13 | 51* | 29* | 16 | 27* | 50* | 63* | UCH37 reconfirm=69*
Cc1cc(C)c(Nc2cc(S(=O)(=O)O)c(N)c3c2C(=O)c2ccccc2C3=O)c(C)c1 | 63* | 89* | 547* | 46* | 34* | 83* | 92* | UCH37 reconfirm=93*
COc1cccc(CNC(=O)CCCCCn2c(=S)[nH]c3ccc(N4CCOCC4)cc3c2=O)c1 | · | 9 | · | · | -62 | · | ·
CC(=NNC(=O)C1(C)CC1(Br)Br)c1ccc(NC(=O)c2ccc(C)o2)cc1 (centres undefined) | · | · | · | · | -1 | · | ·
Cc1cc(NN=Cc2ccccc2)nc(N2CCOCC2)n1 | · | · | · | · | 6 | · | ·
CC(NC(=O)COC(=O)c1cccc(S(=O)(=O)N2CCCC2)c1)c1ccccc1 (centres undefined) | 5 | 10 | 1 | 9 | 0 | 53* | · | PAFAH2 FP conf=40*
COc1ccc(C=Nn2c(C3CCCCC3)n[nH]c2=S)c(OC)c1 | · | · | · | · | 6 | · | ·
Cc1cc(O)c2c(c1O)C(=O)[C@]13C(=C2O)C(=O)[C@@H]2[C@@H](O)[C@H]1[C@@H]1[C@H](O)[C@H]3C(=O)C3=C(O)c4c(O)cc(C)c(O)c4C(=O)[C@]312 | 22 | 54* | -3 | 37* | 21* | 43* | 23
O=c1c2ccccc2nc(COc2ccccc2)n1N=Cc1cn[nH]c1-c1ccccc1 | · | · | · | · | 2 | · | ·
CCOC(=O)C1CCN(C(=O)COC(=O)/C=C/c2ccccc2)CC1 | -1 | -7 | 2 | 9 | 1 | 6 | ·
